# Data taken from ChEMBL document CHEMBL4765426, “Design, synthesis and in vitro anti-influenza A virus evaluation of novel quinazoline derivatives containing S-acetamide and NH-acetamide moieties at C-4” (Eur J Med Chem, 2020).
# The source made the active and inactive calls.
# Columns and labels:
# [1] = Cytotoxicity against human A549 cells assessed as reduction in cell viability after 48 hrs by CCK8 assay; format: cell-based
# Influenza A virus [2] = experiment: Antiviral activity against Influenza A virus A/WSN/33(H1N1) infected in HEK293T-Gluc cells pretreated for 2 hrs followed by viral infection and measured after 24 hrs by Gaussia luciferase reporter gene assay; format: functional, organism-based; conditions: A/WSN/1933(H1N1), HEK-293T
# In short: (§1)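 Reporter cells were HEK293T cells stably transfected with pLenti6-Gluc, which constitutively expresses negative-strand Gaussia luciferase RNA that becomes positive-strand on IAV infection. Cells were infected with A/WSN/33 or A/PR/8/1934 (H1N1). Antiviral activity was read as Gluc signal, and IC50 values were derived. Ribavirin served as positive control.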
# [3] = Cytotoxicity against human HEK293T cells assessed as reduction in cell viability after 48 hrs by CCK8 assay; format: cell-based, HEK-293T
# [4] = Selectivity index, ratio of CC50 for human HEK293T cells to IC50 for Influenza A virus A/WSN/33(H1N1) infected in HEK293T-Gluc cells; format: toxicity, cell-based; conditions: read-out: Ratio CC50/IC50
# Influenza A virus [5] = experiment: Antiviral activity against Influenza A virus A/PR/8/34 (H1N1) infected in HEK293T-Gluc cells pretreated for 2 hrs followed by viral infection and measured after 24 hrs by Gaussia luciferase reporter gene assay; format: functional, organism-based; conditions: A/Puerto Rico/8/1934(H1N1), HEK-293T; in short: as §1
# Influenza A virus [6] = experiment: Antiviral activity against Influenza A virus A/WSN/33(H1N1) infected in HEK293T-Gluc cells assessed as inhibition of virus infection at 10 uM pretreated for 2 hrs followed by viral infection and measured after 24 hrs by Gaussia luciferase reporter gene assay; format: functional; conditions: A/WSN/1933(H1N1), HEK-293T, time 26 hrs
# In short: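 A single-concentration screen at 10 μM was run against A/WSN/33 (H1N1) in HEK293T-Gluc reporter cells. These cells carry a stably transfected pLenti6-Gluc construct expressing negative-strand Gaussia luciferase RNA that is converted to positive strand upon infection. Inhibition ratio of infection was read from Gluc activity.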
# Influenza A virus [7] = experiment: Antiviral activity against Influenza A virus A/WSN/33(H1N1)) infected in A549 cells assessed as inhibition of virus replication at early stage at 2.5 uM after 2 to 4 hrs post infection by time of addition assay; format: functional, organism-based; conditions: A/WSN/1933(H1N1), time 2-4 hrs
# In short: (§2)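 For time-of-addition, A549 cells were inoculated with single-cycle A/WSN/33 (H1N1) virus at MOI 0.2, and compound was added at 2.5 μM. Viral yield was measured as Gluc activity at 11 h post-infection. DMSO served as negative control and ribavirin (30 μM) as positive control.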
# Influenza A virus [8] = experiment: Antiviral activity against Influenza A virus A/WSN/33(H1N1)) infected in A549 cells assessed as reduction in viral yield at 2.5 uM preincubated before viral infection by time of addition assay; format: functional, organism-based; conditions: A/WSN/1933(H1N1); in short: as §2
# Influenza A virus [9] = experiment: Antiviral activity against Influenza A virus A/WSN/33(H1N1) infected in HEK293T cells co-transfected with NP/PA/PB1/PB2/pol-LUC/SV40-Renilla assessed as inhibition of viral RNA transcription and replication after 24 hrs by mini-genome replicon system based luciferase assay; format: functional, organism-based; conditions: A/WSN/1933(H1N1), dose 1.25-2.5 µM
# In short: (§3)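 In the mini-genome replicon assay, HEK293T cells were transfected with pCAGGS plasmids encoding PB2, PB1, PA and NP, plus pol-LUC and SV40-Renilla, with or without compound (1.25 or 2.5 μM). Firefly and Renilla luciferase were measured 24 h post-transfection and compared against negative control (p<0.01 threshold).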
# Influenza A virus [10] = experiment: Antiviral activity against Influenza A virus A/WSN/33(H1N1) infected in HEK293T cells co-transfected with NP/PA/PB1/PB2/pol-LUC/SV40-Renilla assessed as inhibition of viral RNA transcription and replication at 2.5 uM after 24 hrs by mini-genome replicon system based luciferase assay; format: functional, A/WSN/1933(H1N1); parameters: scale not given: the % may be the effect or the level left; in short: as §3
# [11] = Elimination rate constant in Sprague-Dawley rat at 1.25 mg/kg, iv measured up to 24 hrs by HPLC analysis; format: ADME, organism-based; conditions: in vivo
# In short: (§4)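 Male Sprague-Dawley rats (n = 3 per route) received a single intravenous dose (1.25 mg/kg) or a single oral dose (25 mg/kg). Plasma concentrations were followed over time, and PK parameters were derived from them. Values are reported as mean ± deviation.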
# [12] = Elimination rate constant in Sprague-Dawley rat at 25 mg/kg, po measured up to 24 hrs by HPLC analysis; format: ADME, organism-based; conditions: in vivo; in short: as §4
# [13] = Half life in Sprague-Dawley rat at 1.25 mg/kg, iv measured up to 24 hrs by HPLC analysis; format: ADME, organism-based; conditions: in vivo; in short: as §4
# [14] = Half life in Sprague-Dawley rat at 25 mg/kg, po measured up to 24 hrs by HPLC analysis; format: ADME, organism-based; conditions: in vivo; in short: as §4
# [15] = Tmax in Sprague-Dawley rat at 25 mg/kg, po measured up to 24 hrs by HPLC analysis; format: ADME, organism-based; conditions: in vivo; in short: as §4
# [16] = Cmax in Sprague-Dawley rat at 1.25 mg/kg, iv measured up to 24 hrs by HPLC analysis; format: ADME, organism-based; parameters: route intravenous, dose 1.25 mg/kg, time <=24; conditions: in vivo; in short: as §4
# [17] = Cmax in Sprague-Dawley rat at 25 mg/kg, po measured up to 24 hrs by HPLC analysis; format: ADME, organism-based; parameters: route oral, dose 25 mg/kg, time <=24; conditions: in vivo; in short: as §4
# [18] = Initial plasma concentration in Sprague-Dawley rat at 1.25 mg/kg, iv measured up to 24 hrs by HPLC analysis; format: ADME, organism-based; in short: as §4
# [19] = AUC (0 to t) in Sprague-Dawley rat at 1.25 mg/kg, iv measured up to 24 hrs by HPLC analysis; format: ADME, organism-based; parameters: route intravenous, dose 1.25 mg/kg, time <=24; conditions: in vivo; in short: as §4
# [20] = AUC (0 to t) in Sprague-Dawley rat at 25 mg/kg, po measured up to 24 hrs by HPLC analysis; format: ADME, organism-based; parameters: route oral, dose 25 mg/kg, time <=24; conditions: in vivo; in short: as §4
# [21] = AUC (0 to infinity) in Sprague-Dawley rat at 1.25 mg/kg, iv measured up to 24 hrs by HPLC analysis; format: ADME, organism-based; parameters: route intravenous, dose 1.25 mg/kg, time <=24; conditions: in vivo; in short: as §4
# [22] = AUC (0 to infinity) in Sprague-Dawley rat at 25 mg/kg, po measured up to 24 hrs by HPLC analysis; format: ADME, organism-based; parameters: route oral, dose 25 mg/kg, time <=24; conditions: in vivo; in short: as §4
# [23] = AUMC (0 to t) in Sprague-Dawley rat at 1.25 mg/kg, iv measured up to 24 hrs by HPLC analysis; format: ADME, organism-based; conditions: in vivo; in short: as §4
# [24] = AUMC (0 to t) in Sprague-Dawley rat at 25 mg/kg, po measured up to 24 hrs by HPLC analysis; format: ADME, organism-based; conditions: in vivo; in short: as §4
# [25] = AUMC (0 to infinity) in Sprague-Dawley rat at 1.25 mg/kg, iv measured up to 24 hrs by HPLC analysis; format: ADME, organism-based; conditions: in vivo; in short: as §4
# [26] = AUMC (0 to infinity) in Sprague-Dawley rat at 25 mg/kg, po measured up to 24 hrs by HPLC analysis; format: ADME, organism-based; conditions: in vivo; in short: as §4
# [27] = Clearance in Sprague-Dawley rat at 1.25 mg/kg, iv measured up to 24 hrs by HPLC analysis; format: ADME, organism-based; conditions: in vivo; in short: as §4
# [28] = Mean residence time in Sprague-Dawley rat at 1.25 mg/kg, iv measured up to 24 hrs by HPLC analysis; format: ADME, organism-based; conditions: in vivo; in short: as §4
# [29] = Mean residence time in Sprague-Dawley rat at 25 mg/kg, po measured up to 24 hrs by HPLC analysis; format: ADME, organism-based; conditions: in vivo; in short: as §4
# [30] = Volume of distribution at steady state in Sprague-Dawley rat at 1.25 mg/kg, iv measured up to 24 hrs by HPLC analysis; format: ADME, organism-based; conditions: in vivo, read-out: Vdss; in short: as §4
# [31] = Oral bioavailability in Sprague-Dawley rat at 25 mg/kg measured up to 24 hrs by HPLC analysis; format: ADME, organism-based; conditions: in vivo; in short: as §4
smiles,measurement,setting,value
O=C(CNc1nc(N2CCCC2)nc2ccccc12)Nc1cc(Cl)cc(Cl)c1,CC50 at 48 h,[1],5.92 µM
same,IC50,Influenza A virus [2],9.04 µM
same,CC50 at 48 h,[3],15.9 µM
same,selectivity ratio,[4],1.75
same,IC50,Influenza A virus [5],0.95 µM
NC(=O)c1ncn([C@@H]2O[C@H](CO)[C@@H](O)[C@H]2O)n1 [RIBAVIRIN],CC50 at 48 h,[3],> 100 µM
same,selectivity ratio,[4],> 6.51
O=C(COc1cccc2ccccc12)Nc1ccc(F)cc1,inhibition at 10 µM,Influenza A virus [6],78%
same,IC50,Influenza A virus [2],5.22 µM
same,CC50 at 48 h,[3],> 100 µM
same,selectivity ratio,[4],> 19.1
CN1CCN(c2nc(NCC(=O)NCc3ccccc3)c3ccccc3n2)CC1,IC50,Influenza A virus [2],11.5 µM
same,CC50 at 48 h,[3],> 100 µM
same,selectivity ratio,[4],> 8.72
O=C(CNc1nc(N2CCOCC2)nc2ccccc12)NCc1ccccc1,CC50 at 48 h,[1],> 100 µM
same,IC50,Influenza A virus [2],3.83 µM
same,CC50 at 48 h,[3],> 100 µM
same,selectivity ratio,[4],> 26.1
same,IC50,Influenza A virus [5],6.05 µM
O=C(CNc1nc(N2CCCC2)nc2ccccc12)NCc1ccco1,IC50,Influenza A virus [2],39.4 µM
same,CC50 at 48 h,[3],> 100 µM
same,selectivity ratio,[4],> 2.54
O=C(CNc1nc(N2CCCC2)nc2ccccc12)Nc1ccc2ccccc2c1,CC50 at 48 h,[1],4.77 µM
same,inhibition at 10 µM,Influenza A virus [6],99.8%
same,IC50,Influenza A virus [2],1.29 µM
same,CC50 at 48 h,[3],59.9 µM
same,selectivity ratio,[4],46.5
same,IC50,Influenza A virus [5],0.63 µM
same,Activity,Influenza A virus [7],Active
same,Activity,Influenza A virus [8],inactive
same,Activity,Influenza A virus [9],Dose-dependent effect
same,Activity,Influenza A virus [10],80%
same,k el at 24 h,[11],0.000286 s⁻¹
same,k el at 24 h,[12],8.89e-05 s⁻¹
same,half-life,[13],40.8 min
same,half-life,[14],135 min
same,Tmax,[15],19.8 min
same,Cmax,[16],58 ng/mL
same,Cmax,[17],78.6 ng/mL
same,C0 at 24 h,[18],80.8 ng/mL
same,AUC(0-t) at 24 h,[19],34.9 ng·h/mL
same,AUC(0-t) at 24 h,[20],157 ng·h/mL
same,AUC(0-inf),[21],39.2 ng·h/mL
same,AUC(0-inf),[22],183 ng·h/mL
same,AUMCt,[23],18 hr.hr.ng/ml
same,AUMCt,[24],313 hr.hr.ng/ml
same,AUMC,[25],30.6 hr.hr.ng/ml
same,AUMC,[26],553 hr.hr.ng/ml
same,clearance,[27],557 mL/min/kg
same,MRT,[28],47.4 min
same,MRT,[29],191 min
same,Vd,[30],26.6 L/kg
same,bioavailability,[31],22.5%
O=C(CNc1nc(N2CCc3ccccc3C2)nc2ccccc12)NCc1ccccc1,CC50 at 48 h,[1],12.8 µM
same,IC50,Influenza A virus [2],6.84 µM
same,CC50 at 48 h,[3],29.4 µM
same,selectivity ratio,[4],4.3
same,IC50,Influenza A virus [5],0.12 µM
